In one data set the target is T1, recombinant human PEPD (Homo sapiens, UniProt P12955).
T1 sequence (P12955 1-493): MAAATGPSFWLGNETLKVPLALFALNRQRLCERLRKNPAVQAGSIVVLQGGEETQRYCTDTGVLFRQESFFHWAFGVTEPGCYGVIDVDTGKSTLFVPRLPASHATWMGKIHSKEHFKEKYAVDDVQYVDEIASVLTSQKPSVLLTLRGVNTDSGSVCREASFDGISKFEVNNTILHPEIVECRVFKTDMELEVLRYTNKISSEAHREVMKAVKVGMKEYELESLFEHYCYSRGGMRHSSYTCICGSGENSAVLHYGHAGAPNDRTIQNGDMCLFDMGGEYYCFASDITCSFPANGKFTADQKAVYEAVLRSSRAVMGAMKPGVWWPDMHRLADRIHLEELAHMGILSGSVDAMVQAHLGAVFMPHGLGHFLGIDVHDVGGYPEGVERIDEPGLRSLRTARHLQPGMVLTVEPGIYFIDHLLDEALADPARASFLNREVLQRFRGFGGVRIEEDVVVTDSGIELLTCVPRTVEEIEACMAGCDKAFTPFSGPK
Description: Inhibition of recombinant PEPD, alanine release assay. It is filed as biochemical.

In the next data set the target is recombinant XPNPEP1 (Homo sapiens, UniProt Q9NQW7). Put plainly: Inhibition of recombinant XPNPEP1, H-Lys. It is filed as biochemical. The note with it: for XPNPEP1 inhibition (in words): recombinant XPNPEP1.
For another data set, the system named is MV4;11 WT cells. Description: CellTiter-Glo cell viability, WT MV4. The format is cell-based, human. The settings on record: CTG, 24 h.
A short description of data set [1]: Stability in cell culture supernatants. The format is in vitro ADME. In short, it runs like this:
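Test compounds are incubated in conditioned medium collected from MV4;11 cultures for 24 h at 37 °C. Intact compound and the free acid product are then quantified by LC/MS, with species identified by retention time. Values are means ± SEM of three biological replicates.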

The subject of the next data set is MV4;11 CASP1^−/− cells. Description: CellTiter-Glo cell viability, CASP1 knockout MV4. It is filed as cell-based, human. The note with it: for Cell death independent of CASP1 in MV4;11 cells (in words): WT and CASP1^−/− MV4;11, CTG, 24 h. The method, boiled down:
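CASP1-knockout MV4;11 cells (generated previously) are grown alongside wild type in RPMI 1640 with 10% FBS at 37 °C in 5% CO2. Cells are plated at 2000 per well in 384-well plates and dosed by pin tool in three-fold dilutions, topping at 100 μM (down to 15.2 nM) or 10 μM (down to 1.5 nM). After 24 h, CellTiter-Glo luminescence is read (2 min shake, 10 min at 25 °C). IC50 values are means ± SEM of three biological replicates.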
(In general: In ATP-based viability assays light output follows the ATP content of the culture.)

In the next data set the test system is OCI-AML2 cells. Description: PI uptake in OCI-AML2 cells. The note with it: 6.25 μM, compared to CQ31. It is filed as cell-based, human. In short, it runs like this: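 OCI-AML2 cells (2 × 10^4 per well, 384-well, RPMI) are treated with 6.25 μM compound, with PI added at 10 μM final. PI fluorescence (Ex/Em 535/617 nm) is recorded at 37 °C every 5 min over 6 h. Signals are baseline-corrected to DMSO vehicle and normalized to the maximum response. Values are means ± SEM of three biological replicates.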

Data set [2] has as its system DOX-inducible CARD8 E274R mutant THP-1 cells. Description: CARD8 E274R mutant NT degradation assay in CARD8^−/− THP-1 cells. The format is cell-based, human. The settings on record: DOX 100 ng/mL 16 h; VbP 10 μM, CQ31/CQ80 20 μM, VP-OMe 1 mM, MeBs 10 μM; 6 h. In short, it runs like this:
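Parental CARD8-knockout THP-1 cells carry a stably integrated doxycycline-inducible CARD8 E274R construct. Cells are grown in RPMI 1640 with L-glutamine and 10% FBS at 37 °C in 5% CO2. They are induced with or without DOX (100 ng/mL, 16 h), then exposed to test compounds for 6 h.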

Data set [3] addresses CARD8-DPP9 ternary complex in HEK 293T^CASP1+GSDMD cells (Homo sapiens, UniProt Q86TI2). Put plainly: dTAG-based CARD8-DPP9 ternary complex disruption assay. The note with it: dTAG-13 500 nM; VbP 10 μM, CQ31 20 μM, CQ80 20 μM, VP-OMe 1 mM; 6 h; LDH release. It is filed as cell-based. (In general: Release of lactate dehydrogenase indicates damage to the cell membrane.)

Structures are written as SMILES. Where a SMILES comes first, the peptide text is derived from it.

Chain of recombinant XPNPEP1 (Q9NQW7 whole entry): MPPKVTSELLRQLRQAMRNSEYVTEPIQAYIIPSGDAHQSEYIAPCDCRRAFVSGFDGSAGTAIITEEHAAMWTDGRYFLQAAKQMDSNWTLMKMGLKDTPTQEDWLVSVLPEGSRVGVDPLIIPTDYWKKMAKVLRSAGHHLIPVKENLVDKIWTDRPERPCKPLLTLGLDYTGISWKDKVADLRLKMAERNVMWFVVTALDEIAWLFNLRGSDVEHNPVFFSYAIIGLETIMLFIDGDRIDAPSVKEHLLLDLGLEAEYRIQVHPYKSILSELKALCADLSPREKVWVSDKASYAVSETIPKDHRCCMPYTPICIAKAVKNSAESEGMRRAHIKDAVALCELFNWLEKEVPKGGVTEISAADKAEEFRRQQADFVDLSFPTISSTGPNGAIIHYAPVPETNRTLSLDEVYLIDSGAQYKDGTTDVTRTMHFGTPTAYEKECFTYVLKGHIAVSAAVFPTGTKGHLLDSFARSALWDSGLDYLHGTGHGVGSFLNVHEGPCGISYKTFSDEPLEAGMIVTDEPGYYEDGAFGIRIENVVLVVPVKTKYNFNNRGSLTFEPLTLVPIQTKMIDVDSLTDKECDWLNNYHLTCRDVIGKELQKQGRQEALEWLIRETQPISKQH
Chain of CARD8-DPP9 ternary complex in HEK 293T^CASP1+GSDMD cells (Q86TI2 whole entry, one chain of several): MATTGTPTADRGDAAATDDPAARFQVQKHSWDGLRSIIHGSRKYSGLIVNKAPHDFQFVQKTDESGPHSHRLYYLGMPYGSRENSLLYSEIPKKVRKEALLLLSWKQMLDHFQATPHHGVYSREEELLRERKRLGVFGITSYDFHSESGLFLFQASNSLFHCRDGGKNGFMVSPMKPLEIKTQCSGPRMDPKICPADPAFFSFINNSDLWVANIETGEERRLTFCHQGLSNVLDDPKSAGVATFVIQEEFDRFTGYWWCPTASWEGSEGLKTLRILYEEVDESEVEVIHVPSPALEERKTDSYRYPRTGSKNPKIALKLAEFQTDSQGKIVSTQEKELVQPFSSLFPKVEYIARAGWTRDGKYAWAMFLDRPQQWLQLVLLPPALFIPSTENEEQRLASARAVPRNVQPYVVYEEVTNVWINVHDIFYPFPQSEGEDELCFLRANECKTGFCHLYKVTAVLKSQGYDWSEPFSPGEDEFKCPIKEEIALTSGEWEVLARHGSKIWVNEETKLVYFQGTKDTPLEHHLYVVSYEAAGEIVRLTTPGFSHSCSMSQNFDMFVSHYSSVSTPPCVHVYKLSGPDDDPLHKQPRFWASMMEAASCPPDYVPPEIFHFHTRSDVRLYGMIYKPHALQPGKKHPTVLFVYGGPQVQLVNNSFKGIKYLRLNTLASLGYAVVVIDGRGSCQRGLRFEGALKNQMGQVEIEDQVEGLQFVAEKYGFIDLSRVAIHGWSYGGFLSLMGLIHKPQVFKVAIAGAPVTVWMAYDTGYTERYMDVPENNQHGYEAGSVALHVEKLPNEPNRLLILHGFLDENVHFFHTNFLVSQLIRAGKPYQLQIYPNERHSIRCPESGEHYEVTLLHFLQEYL

Turning to `CC(C)C[C@@H](N)C(O)C(=O)N1CCC[C@H]1C(=O)O` (stereo partly drawn) [CQ04, (2S,3R)-3-amino-2-hydroxy-5-methyl-hexanoyl-proline], on recombinant human PEPD, the “PEPD inhibition (in words)” value was “more potent than CQ31”. The “XPNPEP1 inhibition (in words)” value on recombinant XPNPEP1 is “more potent than CQ31”.
Turning to `CC(C)C[C@@H](N)[C@H](O)C(=O)N1CCC[C@H]1C(=O)OC(C)(C)C` [CQ34, tert-Butyl ((2S,3R)-3-Amino-2-hydroxy-5-methylhexanoyl)-L-pro-linate], the “PEPD inhibition (in words)” value at recombinant human PEPD is “inhibited PEPD and XPNPEP1 similarly”. The “XPNPEP1 inhibition (in words)” value at recombinant XPNPEP1 was “inhibited PEPD and XPNPEP1 similarly”. The “Cytotoxicity / activity against MV4;11 cells (in words)” value (“Cytotoxicity / activity” for short) in the data set on MV4;11 WT cells is “slightly more toxic”. For the same molecule, in data set [1], the “Stability in cell culture supernatants (in words)” value is listed as “considerably more stable than CQ31 or CQ94” and the “Time after which completely hydrolyzed” value is given as at most 8 h.
Take `COC(=O)[C@@H]1C[C@H](O)CN1C(=O)[C@@H](O)[C@H](N)CC(C)C` [CQ39, Methyl (2S,4S)-1-((2S,3R)-3-Amino-2-hydroxy-5-methylhexano-yl)-4-hydroxypyrrolidine-2-carboxylate]: the “Cytotoxicity / activity” value in the data set on MV4;11 WT cells was “completely inactive”.
For the molecule `COC(=O)[C@@H]1CCCN1C(=O)[C@@H](O)[C@H](N)Cc1ccccc1` [CQ42, Methyl ((2S,3R)-3-Amino-2-hydroxy-4-phenylbutanoyl)-l-prolinate], in the data set on MV4;11 WT cells, the “Cytotoxicity / activity” value was “almost completely inactive”.
Turning to `COC(=O)[C@@H]1CCCN1C(=O)[C@@H](O)[C@H](N)C12CC3CC(CC(C3)C1)C2` [CQ47, Methyl ((2S,3R)-3-(Adamantan-1-yl)-3-amino-2-hydroxypropanoyl)-l-prolinate], the “Cytotoxicity / activity” value with MV4;11 WT cells was “almost completely inactive”.
Same read-out and setting: to `CC(C)C[C@@H](N)[C@H](O)C(=O)N1CCC[C@H]1C(N)=O` [CQ49, (S)-1-((2S,3R)-3-Amino-2-hydroxy-5-methylhexanoyl)-pyrrolidine-2-carboxamide] belongs “retained similar PEPD/XPNPEP1 inhibition and cytotoxicity as CQ31”.
As for `COC(=O)[C@H](CC(C)C)NC(=O)[C@@H](O)[C@H](N)CC(C)C` [CQ52, Methyl ((2S,3R)-3-Amino-2-hydroxy-5-methylhexanoyl)-l-leucinate], the “PEPD inhibition (in words)” value on recombinant human PEPD is “very weak PEPD and XPNPEP1 inhibitors”. Also, the “XPNPEP1 inhibition (in words)” value at recombinant XPNPEP1 is “very weak PEPD and XPNPEP1 inhibitors”. Besides, the “Cell death independent of CASP1 in MV4;11 cells (in words)” value (“Cell death independent of CASP1” for short) with MV4;11 CASP1^−/− cells is “triggered CASP1-independent cell death”.
Consider `CC(C)C[C@@H](N)[C@H](O)C(=O)N1CCC[C@H]1CNS(C)(=O)=O` [CQ53, N-(((S)-1-((2S,3R)-3-Amino-2-hydroxy-5-methylhexanoyl)-pyrrolidin-2-yl)methyl)methanesulfon-amide], for which, in the data set on MV4;11 WT cells, the “Cytotoxicity / activity” value was “completely inactive in cells”.
The same measure, in the same setting: next, `CONC(=O)[C@@H]1CCCN1C(=O)[C@@H](O)[C@H](N)CC(C)C` [CQ55, (S)-1-((2S,3R)-3-Amino-2-hydroxy-5-methylhexanoyl)-N-methoxypyrrolidine-2-carboxamide]: “completely inactive in cells”; `COC(=O)[C@@H]1CCCN1C(=O)[C@@H](O)[C@H](N)C1CC1` [CQ62, Methyl ((2S,3R)-3-Amino-3-cyclopropyl-2-hydroxypropanoyl)-l-prolinate]: “almost completely inactive”.
`COC(=O)[C@H](Cc1ccccc1)NC(=O)[C@@H](O)[C@H](N)CC(C)C` [CQ72, Methyl ((2S,3R)-3-Amino-2-hydroxy-5-methylhexanoyl)-l-phenylalaninate]: at recombinant human PEPD, the “PEPD inhibition (in words)” value is “very weak PEPD and XPNPEP1 inhibitors”. Besides, at recombinant XPNPEP1, the “XPNPEP1 inhibition (in words)” value is “very weak PEPD and XPNPEP1 inhibitors”. For the same molecule, the “Cell death independent of CASP1” value with MV4;11 CASP1^−/− cells is listed as “triggered CASP1-independent cell death”.
For the molecule `COC(=O)[C@@H]1CCCN1C(=O)[C@@H](O)[C@H](N)CCCCO` [CQ75], the “PEPD inhibition (in words)” value at recombinant human PEPD is reported as “retained PEPD inhibition”. Further, the “Cytotoxicity / activity” value in the data set with MV4;11 WT cells is on record as “lost cytotoxicity”.
On to `CC(C)C[C@@H](N)[C@H](O)C(=O)N1CCCC1` [CQ76, (2S,3R)-3-Amino-2-hydroxy-5-methyl-1-(pyrrolidin-1-yl)hexan-1-one], for which, in the data set on MV4;11 WT cells, the “Cytotoxicity / activity” value is listed as “abrogated all activity”.
As for `COC(=O)[C@@H](NC(=O)[C@@H]1CCCN1C(=O)[C@@H](O)[C@H](N)CC(C)C)C(C)C` [CQ78, Methyl ((2S,3R)-3-Amino-2-hydroxy-5-methylhexanoyl)-l-prolyl-l-valinate], the “Rate of lytic cell death by PI uptake in OCI-AML2 cells” value in the data set on OCI-AML2 cells is on record as “caused more rapid lytic cell death”.
On to `CC(C)C[C@H](NC(=O)[C@@H]1CCCN1C(=O)[C@@H](O)[C@H](N)CC(C)C)C(=O)O` [CQ92], for which, at recombinant human PEPD, the “PEPD inhibition (in words)” value is “more potent inhibitor of both PEPD and XPNPEP1 than CQ80”. For the same molecule, the “XPNPEP1 inhibition (in words)” value at recombinant XPNPEP1 is “more potent inhibitor of both PEPD and XPNPEP1 than CQ80”.
As for `CC(C)C[C@@H](N)[C@H](O)C(=O)N1CCC[C@H]1C(=O)OC1CCCC1` [CQ94, Cyclopentyl ((2S,3R)-3-Amino-2-hydroxy-5-methylhexanoyl)-L-prolinate], the “PEPD inhibition (in words)” value at recombinant human PEPD was “inhibited PEPD and XPNPEP1 similarly”. In addition, the “XPNPEP1 inhibition (in words)” value at recombinant XPNPEP1 was “inhibited PEPD and XPNPEP1 similarly”. Moreover, the “Cytotoxicity / activity” value with MV4;11 WT cells is on record as “slightly more toxic”.
For the molecule `CC(C)CCNC(=O)[C@@H]1CCCN1C(=O)[C@@H](O)[C@H](N)CC(C)C` [CQ95, (S)-1-((2S,3R)-3-Amino-2-hydroxy-5-methylhexanoyl)-N-isopentylpyrrolidine-2-carboxamide], the “Cytotoxicity / activity” value with MV4;11 WT cells was “retained similar PEPD/XPNPEP1 inhibition and cytotoxicity as CQ31”.
Still for that read-out and setting: next, `CC(C)C[C@@H](N)[C@H](O)C(=O)N1CCC[C@H]1c1nnn[nH]1` [CQ99, (2S,3R)-1-((S)-2-(1H-Tetrazol-5-yl)pyrrolidin-1-yl)-3-amino-2-hydroxy-5-methylhexan-1-one]: “completely inactive in cells”.
As to `CC(C)C[C@H](NC(=O)[C@@H]1CCCN1C(=O)[C@@H](O)[C@H](N)CC(C)C)C(=O)NCCc1ccccc1` [CQ116, (S)-1-((2S,3R)-3-Amino-2-hydroxy-5-methylhexanoyl)-N-((S)-4-methyl-1-oxo-1-(phenethylamino)pentan-2-yl)pyrrolidine-2-carboxamide], the “Stability in cell culture supernatants (in words)” value in data set [1] was “completely stable”.
Turning to `COC(=O)[C@H](CC(C)C)NC(=O)[C@@H](O)[C@H](N)Cc1ccccc1` [MeBs, bestatin methyl ester, reference compound], in the data set with MV4;11 CASP1^−/− cells, the “Cell death independent of CASP1” value was “CASP1-independent cell death”. Moreover, in data set [2], the “Additional cell death in CARD8 E274R assay (NT degradation)” value is listed as “still induce considerably more cell death”.
In the case of `COC(=O)[C@@H]1CCCN1C(=O)[C@@H](N)C(C)C` [VP-OMe, reference compound] (H-Val-Pro-OMe), the “Pyroptosis after dTAG-13 treatment (ternary complex destabilization)” value in data set [3] is listed as “induce more pyroptosis after dTAG-13 treatment”. Further, the “Additional cell death in CARD8 E274R assay (NT degradation)” value in data set [2] is given as “did not cause substantially more death”.
For `C[C@H](NC(=O)[C@@H]1CCCN1C(=O)[C@@H]1CCCN1C(=O)[C@@H](O)[C@H](N)Cc1ccccc1)C(N)=O` [apstatin, reference compound], the IC50 at recombinant XPNPEP1 (read-out: XPNPEP1 IC50 (μM ± SEM), recombinant XPNPEP1, H-Lys(abz)-Pro-Pro-pNA cleavage, means ± SEM of three biological replicates) was 18 ± 1.7 µM; in the data set on MV4;11 CASP1^−/− cells (read-out: MV4;11 CASP1^−/− IC50, CTG cell viability after 24 h treatment), above 20 µM. Moreover, in the data set with MV4;11 WT cells, the “Cytotoxicity / activity” value was “not cytotoxic at all”.

Values taken from publication PMC10149104 (Journal of medicinal chemistry, 2023).
